In ChEMBL document CHEMBL2390929, “New nitric oxide donating 1,2,4-triazole/oxime hybrids: synthesis, investigation of anti-inflammatory, ulceroginic liability and antiproliferative activities” (Bioorg Med Chem, 2013):

Legend:
[1] = system: Rattus norvegicus; experiment: Antiinflammatory activity in albino rat assessed as inhibition of carrageenan-induced paw edema at 0.28 mmol/kg, po after 4 hrs relative to control; type: functional
Summary of the method: (§1)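 Adult male albino rats (120–140 g), four per group, fasted 24 h with water allowed. Test agent suspended in 0.5% w/v aqueous CMC and given orally at 0.28 mmol/kg; controls received CMC alone. After 30 min, 0.1 mL fresh 1% carrageenan in saline was injected subplantar into the right hind paw and saline into the left. Paw thickness was measured by Vernier caliper; % inhibition = [(VR−VL)control − (VR−VL)treated]/(VR−VL)control ×100. Mean ± SEM, one-way ANOVA.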

[2] = Induction of nitric oxide release in phosphate buffer at pH 7.4 at 0.1 mM after 6 hrs by Griess method in presence of 0.5 mM of N-acetylcysteine; type: physicochemical; conditions: pH 7.4, 6 h, 100 µM
Summary of the method: (§2)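 Compound in DMF diluted to final 10^-4 M in 1:1 50 mM phosphate buffer pH 7.4/MeOH with 5×10^-4 M N-acetylcysteine, 37 °C. Aliquot mixed with Griess reagent, 10 min at room temperature, A546 read. Nitrite quantified against sodium nitrite standards (10–80 nmol/mL); NO expressed as mol/mol. n = 4 reaction mixtures per compound.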

[3] = Induction of nitric oxide release in phosphate buffer at pH 7.4 at 0.1 mM after 1 hr by Griess method in presence of 0.5 mM of N-acetylcysteine; type: physicochemical; conditions: pH 7.4, 1 h, 100 µM; summary of the method: as §2
[4] = Induction of nitric oxide release in phosphate buffer at pH 7.4 at 0.1 mM after 3 hrs by Griess method in presence of 0.5 mM of N-acetylcysteine; type: physicochemical; conditions: pH 7.4, 3 h, 100 µM; summary of the method: as §2
[5] = system: Rattus norvegicus; experiment: Gastrointestinal toxicity in albino rat assessed as ulcer index at 0.28 mmol/kg, po (reference value: 0.60 +/- 0.05); type: organism-based; conditions: in vivo
[6] = system: Rattus norvegicus; experiment: Antiinflammatory activity in albino rat assessed as inhibition of carrageenan-induced paw edema at 0.28 mmol/kg, po after 3 hrs relative to control; type: functional; summary of the method: as §1
[7] = Induction of nitric oxide release in phosphate buffer at pH 7.4 at 0.1 mM after 4 hrs by Griess method in presence of 0.5 mM of N-acetylcysteine; type: physicochemical; conditions: pH 7.4, 4 h, 100 µM; summary of the method: as §2
[8] = system: Rattus norvegicus; experiment: Antiinflammatory activity in albino rat assessed as inhibition of carrageenan-induced paw edema at 0.28 mmol/kg, po after 2 hrs relative to control; type: functional; summary of the method: as §1
[9] = Induction of nitric oxide release in phosphate buffer at pH 7.4 at 0.1 mM after 5 hrs by Griess method in presence of 0.5 mM of N-acetylcysteine; type: physicochemical; conditions: pH 7.4, 5 h, 100 µM; summary of the method: as §2
[10] = Induction of nitric oxide release in phosphate buffer at pH 7.4 at 0.1 mM after 2 hrs by Griess method in presence of 0.5 mM of N-acetylcysteine; type: physicochemical; conditions: pH 7.4, 2 h, 100 µM; summary of the method: as §2
[11] = system: Rattus norvegicus; experiment: Antiinflammatory activity in albino rat assessed as inhibition of carrageenan-induced paw edema at 0.28 mmol/kg, po after 5 hrs relative to control; type: functional; summary of the method: as §1
[12] = system: Rattus norvegicus; experiment: Antiinflammatory activity in albino rat assessed as inhibition of carrageenan-induced paw edema at 0.28 mmol/kg, po after 1 hr relative to control; type: functional; summary of the method: as §1
[13] = system: Rattus norvegicus; experiment: Gastrointestinal toxicity in albino rat assessed as histopathological analysis at 0.28 mmol/kg, po using haematoxylin and eosin staining by light microscopic analysis; type: organism-based; conditions: in vivo
Summary of the method: (§3)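 Adult male albino rats (120–140 g, Minia University), groups of four, fasted 24 h with water allowed. Oral dose 0.28 mmol/kg suspended in 0.5% aqueous CMC; vehicle-only controls. Gastric sections dewaxed, stained with haematoxylin 5–7 min, differentiated in 1% HCl/70% alcohol, counterstained with 1% eosin 10 min. Cleared in xylene, mounted, examined by light microscopy at ×400.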

[14] = system: Rattus norvegicus; experiment: Gastrointestinal toxicity in albino rat assessed as acute inflammatory cell infiltrating its whole thickness and apparently destroying epithelial lining of gastric pits at 0.28 mmol/kg, po using haematoxylin and eosin staining by light microscopic analysis; type: organism-based, Stomach; conditions: in vivo; summary of the method: as §3
[15] = system: Rattus norvegicus; experiment: Gastrointestinal toxicity in albino rat assessed as severe atrophic gastritis and gland atrophy at 0.28 mmol/kg, po using haematoxylin and eosin staining by light microscopic analysis; type: organism-based; conditions: in vivo; summary of the method: as §3
[16] = system: Rattus norvegicus; experiment: Gastrointestinal toxicity in albino rat assessed as acute inflammatory cell infiltrating its whole thickness and apparently destroying surface of epithelium at 0.28 mmol/kg, po using haematoxylin and eosin staining by light microscopic analysis; type: organism-based; conditions: in vivo; summary of the method: as §3
[17] = system: Rattus norvegicus; experiment: Gastrointestinal toxicity in albino rat assessed as capillary vasodilatation associated with accumulation of edema fluid in lamina propria at 0.28 mmol/kg, po using haematoxylin and eosin staining by light microscopic analysis; type: organism-based; conditions: in vivo; summary of the method: as §3
[18] = system: Rattus norvegicus; experiment: Gastrointestinal toxicity in albino rat assessed as decreased in thickness with marked loss of mucosal membrane at areas of ulceration at 0.28 mmol/kg, po using haematoxylin and eosin staining by light microscopic analysis; type: organism-based; conditions: in vivo; summary of the method: as §3
[19] = system: Rattus norvegicus; experiment: Gastrointestinal toxicity in albino rat assessed as apoptotic glandular epithelial cells at 0.28 mmol/kg, po using haematoxylin and eosin staining by light microscopic analysis; type: organism-based, Epithelial cell; conditions: in vivo; summary of the method: as §3

Activity [2] [mol/mol] | Activity [3] [mol/mol] | Activity [4] [mol/mol] | Activity [7] [mol/mol] | Activity [9] [mol/mol] | Activity [10] [mol/mol] | SMILES | inhibition in vivo at 280 µmol/kg [1] [%] | UI [5] | inhibition in vivo at 280 µmol/kg [6] [%] | inhibition in vivo at 280 µmol/kg [8] [%] | inhibition in vivo at 280 µmol/kg [11] [%] | inhibition in vivo at 280 µmol/kg [12] [%] | Activity [13] | Activity [14] | Activity [15] | Activity [16] | Activity [17] | Activity [18] | Activity [19]
0.12 | 0.08 | 0.14 | 0.19 | 0.14 | 0.11 | CCn1c(SC/C(=N/O)c2ccccc2)nnc1-c1ccc(OC)cc1 | 78 | 2.53 | 75 | 72 | 71 | 69 | – | – | – | – | – | – | –
0.14 | 0.11 | 0.12 | 0.21 | 0.18 | 0.12 | CCn1c(SC/C(=N/O)c2ccccc2)nnc1-c1cc(OC)c(OC)c(OC)c1 | 79 | 3.66 | 69 | 67 | 74 | 63 | – | – | – | – | – | – | –
– | – | – | – | – | – | C=CCn1c(SCC(=O)c2ccccc2)nnc1-c1ccccc1 | 66 | 2.44 | 70 | 58 | 66 | 43 | – | – | – | – | – | – | –
– | – | – | – | – | – | C=CCn1c(SCC(=O)c2ccccc2)nnc1-c1ccc(OC)cc1 | 67 | 5.34 | 63 | 53 | 61 | 49 | – | – | – | – | – | – | –
– | – | – | – | – | – | C=CCn1c(SCC(=O)c2ccccc2)nnc1-c1ccc(OC)c(OC)c1 | 72 | 4.26 | 64 | 63 | 62 | 61 | – | – | – | – | – | – | –
– | – | – | – | – | – | C=CCn1c(SCC(=O)c2ccccc2)nnc1-c1cc(OC)c(OC)c(OC)c1 | 66 | 6.39 | 66 | 62 | 60 | 49 | – | – | – | – | – | – | –
– | – | – | – | – | – | CCn1c(SCC(=O)c2ccccc2)nnc1-c1ccccc1 | 63 | 4.49 | 61 | 55 | 51 | 52 | – | – | – | – | – | – | –
– | – | – | – | – | – | CCn1c(SCC(=O)c2ccccc2)nnc1-c1ccc(OC)cc1 | 70 | 6.59 | 67 | 60 | 61 | 53 | – | – | – | – | – | – | –
– | – | – | – | – | – | CCn1c(SCC(=O)c2ccccc2)nnc1-c1ccc(OC)c(OC)c1 | 73 | 7.36 | 61 | 55 | 69 | 42 | Non-toxic | – | – | – | – | – | –
– | – | – | – | – | – | CCn1c(SCC(=O)c2ccccc2)nnc1-c1cc(OC)c(OC)c(OC)c1 | 72 | 3.42 | 49 | 41 | 59 | 29 | – | – | – | – | – | – | –
– | – | – | – | – | – | O=C(CSc1nnc(-c2ccccc2)n1-c1ccccc1)c1ccccc1 | 68 | 9.58 | 64 | 60 | 63 | 53 | – | – | – | – | – | – | –
– | – | – | – | – | – | COc1ccc(-c2nnc(SCC(=O)c3ccccc3)n2-c2ccccc2)cc1 | 68 | 8.74 | 58 | 57 | 61 | 52 | – | – | – | – | – | – | –
– | – | – | – | – | – | COc1ccc(-c2nnc(SCC(=O)c3ccccc3)n2-c2ccccc2)cc1OC | 65 | 9.41 | 59 | 57 | 59 | 56 | – | – | – | – | – | – | –
– | – | – | – | – | – | COc1cc(-c2nnc(SCC(=O)c3ccccc3)n2-c2ccccc2)cc(OC)c1OC | 73 | 5.29 | 68 | 51 | 72 | 44 | – | – | – | – | – | – | –
0.17 | 0.06 | 0.13 | 0.16 | 0.22 | 0.1 | C=CCn1c(SC/C(=N\O)c2ccccc2)nnc1-c1ccccc1 | 77 | 2.3 | 65 | 60 | 68 | 58 | – | – | – | – | – | – | –
0.14 | 0.09 | 0.12 | 0.15 | 0.15 | 0.12 | C=CCn1c(SC/C(=N/O)c2ccccc2)nnc1-c1ccc(OC)cc1 | 76 | 1.14 | 67 | 66 | 57 | 61 | – | – | – | – | – | – | –
0.17 | 0.08 | 0.12 | 0.13 | 0.17 | 0.1 | C=CCn1c(SC/C(=N/O)c2ccccc2)nnc1-c1cc(OC)c(OC)c(OC)c1 | 73 | 5.52 | 70 | 68 | 77 | 61 | – | – | – | – | – | – | –
– | – | – | – | – | – | COc1ccc2c(c1)c(CC(=O)O)c(C)n2C(=O)c1ccc(Cl)cc1 [INDOMETHACIN] | 83 | 63.45 | 74 | 67 | 87 | 51 | – | Toxic | Toxic | Toxic | Toxic | Toxic | Toxic
